The record followed here is PubChem BioAssay.

Calls of active or inactive are those of the source.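 Rule for the calls, unless noted: active = viability at or below 10% of carrier control in both of two separate runs; inconclusive = viability at or below 10% in only one of the two runs; inactive = the rest.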

Assay [1] is described as follows: Her2 expression decrease, cell viability multiplex – SKBR3 breast tumor cells, AlphaScreen, ATP viability, primary screen (AID 461;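 active = Her2 level under about 52% in both replicate screens, with viability over 70% of control, limit read from the data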;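 for Her2 level: lower value means less Her2 protein in the cells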;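 for viability: percent of carrier control wells set as 100% viability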). The note with it: SKBR3 Her2 protein level, 18-24 h, measured here: SKBR3 viability, ATP luminescence, at 10 µM. On the technique in general: Bead proximity is the source of the signal in Alpha formats.
For assay [2], the target named is Receptor tyrosine-protein kinase erbB-2 (Homo sapiens) (UniProt P04626). The assay is described as above. The note with it: 18-24 h, at 10 µM, stronger effect = lower value.
Receptor tyrosine-protein kinase erbB-2 (Homo sapiens), sequence (P04626 whole entry, looked up): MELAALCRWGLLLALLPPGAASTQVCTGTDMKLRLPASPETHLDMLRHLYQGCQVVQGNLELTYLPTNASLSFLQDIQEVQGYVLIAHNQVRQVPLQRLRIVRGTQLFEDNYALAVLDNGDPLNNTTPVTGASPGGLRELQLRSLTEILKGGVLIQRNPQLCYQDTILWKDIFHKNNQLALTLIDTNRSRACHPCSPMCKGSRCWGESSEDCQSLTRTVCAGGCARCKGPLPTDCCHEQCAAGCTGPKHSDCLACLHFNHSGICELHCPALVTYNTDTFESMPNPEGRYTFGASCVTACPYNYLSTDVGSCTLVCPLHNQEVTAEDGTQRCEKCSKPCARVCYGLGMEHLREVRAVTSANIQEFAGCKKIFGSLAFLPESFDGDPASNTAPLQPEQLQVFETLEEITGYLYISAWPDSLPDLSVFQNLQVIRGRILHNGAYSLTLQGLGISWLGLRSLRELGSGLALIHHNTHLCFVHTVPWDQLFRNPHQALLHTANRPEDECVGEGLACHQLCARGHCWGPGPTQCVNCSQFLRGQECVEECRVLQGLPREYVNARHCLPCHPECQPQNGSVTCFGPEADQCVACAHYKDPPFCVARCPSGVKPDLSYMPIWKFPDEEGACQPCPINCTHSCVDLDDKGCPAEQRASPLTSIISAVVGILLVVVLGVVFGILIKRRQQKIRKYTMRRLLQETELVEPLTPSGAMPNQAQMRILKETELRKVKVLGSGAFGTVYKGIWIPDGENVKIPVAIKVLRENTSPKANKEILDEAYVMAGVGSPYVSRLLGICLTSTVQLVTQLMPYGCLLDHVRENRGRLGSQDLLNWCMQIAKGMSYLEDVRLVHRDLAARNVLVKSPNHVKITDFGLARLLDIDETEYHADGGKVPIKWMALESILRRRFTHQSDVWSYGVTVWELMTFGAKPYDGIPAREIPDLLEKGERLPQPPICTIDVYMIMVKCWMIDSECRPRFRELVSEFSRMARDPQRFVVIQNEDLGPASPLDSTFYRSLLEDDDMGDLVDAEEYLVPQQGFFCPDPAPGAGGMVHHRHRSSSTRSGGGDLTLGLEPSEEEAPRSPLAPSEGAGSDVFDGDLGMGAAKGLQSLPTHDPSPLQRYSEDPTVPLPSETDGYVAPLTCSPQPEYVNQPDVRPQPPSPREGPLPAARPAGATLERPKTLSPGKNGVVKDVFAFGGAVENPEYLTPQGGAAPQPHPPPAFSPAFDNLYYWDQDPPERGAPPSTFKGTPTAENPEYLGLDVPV
Assay [3] can be described thus: reduced viability of SK-BR-3 breast cancer cells – cell-based, 24 h, human, pilot screen (AID 572).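 Note: compound exposure lasted between 18 and 24 h rather than exactly 24 h; 100% = carrier-treated control wells.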 As to conditions: SK-BR-3 viability, CellTiter-Glo luminescence, at 10 µM, stronger effect = lower value. For orientation: Cellular ATP, detected with luciferase, serves as a proxy for viable cell number.
Assay [4] in a line: HUVEC growth inhibition – cell-based, human, primary screen (AID 575;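 active = viability at or below 30% in both replicate assays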;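 note: 100% = median of untreated cell wells with 0.1% DMSO on each plate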). As to conditions: HUVEC proliferation, CellTiter-Glo luminescence, 72 h; at 10 µM; stronger effect = lower value. An outline of the steps:
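Timing: 72 h treatment at 37 °C; material: HUVEC primary cells; technique: CellTiter-Glo luminescence measuring cellular ATP; controls: vehicle and MePR control wells; measure: percent of median DMSO-control luminescence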

Assay [5] can be described thus: H69AR cell proliferation blockers – human, duplicate replicates, primary screen (AID 580;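 active = viability at or under a set limit in both replicates, limit being median viability minus 3 SD, cut at about 48% in these data, passing the limit was not always enough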;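 note: 100% = mean luminescence of untreated wells and 0% = no signal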). As to conditions: H69AR lung tumor cells viability, ATP luminescence, 72 h; at 10 µM; stronger effect = lower value.
A short description of assay [6]: MRP1 drug-resistance reversers in H69AR cells – cell-based, doxorubicin co-treatment, pilot screen (AID 601;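 active = viability loss from added drug above about 55%, and viability with drug at most 40%, in both replicates, limit read from the data, passing the limit was not always enough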). The note with it: CellTiter-Glo, 72 h, at 10 µM; for differential viability (reversal): stronger effect = higher value.
Assay [7] in a line: yeast transport mutant growth inhibition pilot in 384-well plates, post-Golgi transport modulator project (AID 636; in the data active = inhibition above about 31%). As to conditions: absorbance 615 nm, about 18 h, stronger effect = higher value.
Assay [8] in a line: growth suppression of yeast trafficking mutant, preliminary HTS, modulators of trafficking downstream of Golgi apparatus project, 1536-format plate, OD 615 nm (AID 637; in the data active = inhibition above about 30%). The note with it: yeast transport mutant growth, absorbance 615 nm, 18 h; stronger effect = higher value.
Where [9] appears, read: H69AR cells + 2 uM doxorubicin, measured here: viability with 2 uM doxorubicin, stronger effect = lower value.
The mark [10] stands for this setting: H69AR cells, compound alone cytotoxicity.

In the case of `COc1cc(C2c3c(oc4c(C)cc(C)cc4c3=O)C(=O)N2Cc2cccnc2)cc(OC)c1OC` (stereo not given), the viability – broadly, a read-out of living cells in per cent, often relative to untreated cells – was 110% in assay [1]; 110% (inactive) in assay [3]; 97.6% (inactive) in assay [4]; 110% (inactive) in assay [5]; 104% in assay [6] (setting [9]); 110% in assay [6] (setting [10]). Besides, the Her2 level in assay [2] is 114% (inactive). Besides, in assay [6] (H69AR cells + 2 uM doxorubicin), the differential viability (reversal) was 6.48% (inactive). Further, the inhibition (commonly the drop in the measured response relative to a control, in per cent) was 1.33% (inactive) in assay [7] and -3.06% (inactive) in assay [8].
Regarding `Cc1ccc(-c2cc(C(=O)Nc3cc(C)ccc3C)[nH]n2)c(O)c1`, the viability is 102% in assay [1]; 102% (inactive) in assay [3]; 109% (inactive) in assay [4]; 92.4% (inactive) in assay [5]; 89.6% in assay [6] (setting [9]); 92.4% in assay [6] (setting [10]). In addition, in assay [2], the Her2 level was 88% (inactive). Also, the differential viability (reversal) in assay [6] (H69AR cells + 2 uM doxorubicin) was 2.75% (inactive). For the same compound, the inhibition in assay [7] was -3.16% (inactive); in assay [8] it was -1.9% (inactive).
For the compound `CCOc1ccc(-c2noc(-c3ccncc3)n2)cc1OCC`, the viability in assay [1] is 99%; in assay [3] it was 99% (inactive); in assay [4], 119% (inactive); in assay [5] it was 86.7% (inactive); in assay [6] (setting [9]), 90.7%; in assay [6] (setting [10]) it was 86.7%. The Her2 level in assay [2] was 108% (inactive). Moreover, the differential viability (reversal) in assay [6] (H69AR cells + 2 uM doxorubicin) was -3.94% (inactive). The inhibition in assay [7] is -6.13% (inactive); in assay [8] it was -1.61% (inactive).
As for `C/C=C/Cn1c(Br)nc2c1c(=O)[nH]c(=O)n2C`, the viability in assay [1] is 101%; in assay [3] it was 101% (inactive); in assay [4], 90.7% (inactive); in assay [5], 93.5% (inactive); in assay [6] (setting [9]), 86.3%; in assay [6] (setting [10]), 93.5%. Moreover, the Her2 level in assay [2] is 91% (inactive). Besides, the differential viability (reversal) in assay [6] (H69AR cells + 2 uM doxorubicin) was 7.23% (inactive). Besides, the results for the inhibition in assay [7] and in assay [8] were -6.53% (inactive) and 0.16% (inactive), respectively.
`COC(=O)c1ccc(C2NC(C(=O)O)CS2)cc1` (stereo not given): the viability in assay [1] was 132%; in assay [3] it was 132% (inactive); in assay [4] it was 102% (inactive); in assay [5], 89% (inactive); in assay [6] (setting [9]), 97.3%; in assay [6] (setting [10]) it was 89%. In addition, the Her2 level in assay [2] was 103% (inactive). In assay [6] (H69AR cells + 2 uM doxorubicin), the differential viability (reversal) was -8.38% (inactive). Also, the values for the inhibition in assay [7] and in assay [8] were -0.79% (inactive) and 3.02% (inactive), respectively.
Regarding `c1ccc(OCCCn2nnc(-c3cccnc3)n2)cc1`, the viability in assay [1] was 110%; in assay [3], 110% (inactive); in assay [4], 103% (inactive); in assay [5], 108% (inactive); in assay [6] (setting [9]) it was 97.3%; in assay [6] (setting [10]), 108%. In addition, in assay [2], the Her2 level is 87.5% (inactive). Further, in assay [6] (H69AR cells + 2 uM doxorubicin), the differential viability (reversal) is 10.3% (inactive). The inhibition in assay [7] is -3.68% (inactive); in assay [8] it was -5.83% (inactive).
`CC1(C)CC(=O)c2cnc(NCc3ccco3)nc2C1`: the viability is 99% in assay [1]; 99% (inactive) in assay [3]; 114% (inactive) in assay [4]; 96.2% (inactive) in assay [5]; 85.2% in assay [6] (setting [9]); 96.2% in assay [6] (setting [10]). Also, the Her2 level in assay [2] was 107% (inactive). In assay [6] (H69AR cells + 2 uM doxorubicin), the differential viability (reversal) is 11% (inactive). Further, the figures for the inhibition in assay [7] and in assay [8] were -10.4% (inactive) and -8.83% (inactive), respectively.
With `COc1ccc(Br)cc1S(=O)(=O)N1CC(C)OC(C)C1` (stereo not given), the viability is 90.5% in assay [1]; 90.5% (inactive) in assay [3]; 95.6% (inactive) in assay [4]; 91.3% (inactive) in assay [5]; 96.2% in assay [6] (setting [9]); 91.3% in assay [6] (setting [10]). Also, the Her2 level in assay [2] was 100% (inactive). Moreover, the differential viability (reversal) in assay [6] (H69AR cells + 2 uM doxorubicin) was -4.83% (inactive). Moreover, the inhibition in assay [7] was 1.73% (inactive); in assay [8], -6.35% (inactive).
Consider `O=C(CN(CCc1ccccc1)C(=O)CNS(=O)(=O)c1ccccc1)NCC1CCCO1` (stereo not given), for which the viability is 91% in assay [1]; 91% (inactive) in assay [3]; 86.9% (inactive) in assay [4]; 102% (inactive) in assay [5]; 96.2% in assay [6] (setting [9]); 102% in assay [6] (setting [10]). Further, the Her2 level in assay [2] is 87.5% (inactive). Further, the differential viability (reversal) in assay [6] (H69AR cells + 2 uM doxorubicin) is 5.36% (inactive). Further, the inhibition is -0.81% (inactive) in assay [7] and -2.13% (inactive) in assay [8].
As to `COc1cc2c(cc1NC(=O)COC(=O)Cn1cnc3ccccc31)oc1ccccc12`, the viability in assay [1] was 92%; in assay [3] it was 92% (inactive); in assay [4] it was 64.4% (inactive); in assay [5], 80.8% (inactive); in assay [6] (setting [9]), 96.9%; in assay [6] (setting [10]), 80.8%. Moreover, the Her2 level in assay [2] is 89% (inactive). Also, the differential viability (reversal) in assay [6] (H69AR cells + 2 uM doxorubicin) is -16.1% (inactive). Besides, the inhibition in assay [7] is -1.87% (inactive); in assay [8] it was -3.23% (inactive).
With `C=CCOC(=O)C1=C(C)OC(N)=C(C#N)C1c1ccc2c(c1)OCO2` (stereo not given), the viability in assay [1] is 107%; in assay [3] it was 107% (inactive); in assay [4], 98.2% (inactive); in assay [5], 94.5% (inactive); in assay [6] (setting [9]), 86.9%; in assay [6] (setting [10]), 94.5%. Also, in assay [2], the Her2 level was 90.5% (inactive). Further, in assay [6] (H69AR cells + 2 uM doxorubicin), the differential viability (reversal) is 7.53% (inactive). The results for the inhibition in assay [7] and in assay [8] were -4.32% (inactive) and -4.44% (inactive), respectively.
With `COC(=O)c1ccc(CNC(=O)CSc2nc3sc(C)c(C)c3c(=O)n2C)o1`, the viability in assay [1] was 93.5%; in assay [3] it was 93.5% (inactive); in assay [4], 97.5% (inactive); in assay [5] it was 98.5% (inactive); in assay [6] (setting [9]) it was 82.9%; in assay [6] (setting [10]), 98.5%. Further, the Her2 level in assay [2] is 102% (inactive). In addition, in assay [6] (H69AR cells + 2 uM doxorubicin), the differential viability (reversal) was 15.5% (inactive). In addition, the results for the inhibition in assay [7] and in assay [8] were 0.65% (inactive) and -4.33% (inactive), respectively.
Take `CCC(c1nnnn1C(C)(C)C)N1CCN(C2CCCC2)CC1` (stereo not given): the viability was 98.5% in assay [1]; 98.5% (inactive) in assay [3]; 103% (inactive) in assay [4]; 107% (inactive) in assay [5]; 89.3% in assay [6] (setting [9]); 107% in assay [6] (setting [10]). Further, the Her2 level in assay [2] is 114% (inactive). In addition, the differential viability (reversal) in assay [6] (H69AR cells + 2 uM doxorubicin) is 17.5% (inactive). Also, the figures for the inhibition in assay [7] and in assay [8] were 1.2% (inactive) and 4.59% (inactive), respectively.
For the compound `CC1C=CC(C)C(C(=O)O)C1C(=O)O` (stereo not given), the viability was 103% in assay [1]; 103% (inactive) in assay [3]; 97.6% (inactive) in assay [4]; 93% (inactive) in assay [5]; 98.3% in assay [6] (setting [9]); 93% in assay [6] (setting [10]). Besides, in assay [2], the Her2 level is 93% (inactive). Further, in assay [6] (H69AR cells + 2 uM doxorubicin), the differential viability (reversal) was -5.29% (inactive). Further, the inhibition in assay [7] is -0.65% (inactive); in assay [8] it was -5.67% (inactive).
Consider `O=C(c1ccccc1Br)N1CCN(c2ccccc2)CC1`, for which the viability in assay [1] was 85%; in assay [3] it was 85% (inactive); in assay [4], 93.6% (inactive); in assay [5], 102% (inactive); in assay [6] (setting [9]) it was 88.9%; in assay [6] (setting [10]), 102%. For the same compound, the Her2 level in assay [2] was 83.5% (inactive). In assay [6] (H69AR cells + 2 uM doxorubicin), the differential viability (reversal) is 12.9% (inactive). Further, the figures for the inhibition in assay [7] and in assay [8] were -8.22% (inactive) and -4.76% (inactive), respectively.
Consider `O=C(CSc1ncnc2c1oc1ccccc12)Nc1ccccc1C(F)(F)F`, for which the viability in assay [1] is 118%; in assay [3] it was 118% (inactive); in assay [4], 86.8% (inactive); in assay [5], 95.8% (inactive); in assay [6] (setting [9]), 87.6%; in assay [6] (setting [10]), 95.8%. For the same compound, the Her2 level in assay [2] was 126% (inactive). For the same compound, in assay [6] (H69AR cells + 2 uM doxorubicin), the differential viability (reversal) was 8.15% (inactive). Moreover, the inhibition in assay [7] was -5.6% (inactive); in assay [8], -2% (inactive).
